Cardiac RTF inh: cardiac RTF calcium desensitization | IANBD-labeled cardiac RTF, Ca2+ fluorescence | P19429+P45379 | 0.12% of 340,000 active | AID 493244 | inhibition, % at 7.15 µM;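 active = inhibition above the mean inhibition of all tested compounds plus 3 SD, cut at about 17% in these data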;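 also: assay run at fixed EC70 calcium of 1.6 mM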
LANA DNA inh: KSHV C-LANA DNA binding inhibition; MBP-C-LANA/FAM-LBS DNA binding, fluorescence polarization; 0.078% of 340,000 active; inhibition, % at 9 µM;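 active = highest replicate inhibition at or above 60% at 9 µM, even if other replicates fall short; inactive = all replicates below 60% inhibition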;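 also: 0% = neutral control wells and 100% = 4 µM acridine orange control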
Keap1-Nrf2 PPI: Keap1-Nrf2 (human) interaction inhibition; AID 504523; Keap1 Kelch-Nrf2 peptide fluorescence polarization, 1536-well; inhibition, % at 9.4 µM; 0.15% of 340,000 active; in the data active = inhibition above about 12%;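 also: human Keap1 Kelch domain with fluorescein labeled Nrf2 9mer peptide probe; 0% = neutral control wells and 100% = peptide positive control; higher means more block of Keap1 binding to Nrf2 peptide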
RTF Ca sens act: increases calcium sensitivity of human cardiac regulated thin filaments | P19429+P45379 | IANBD-labeled TnC RTF fluorescence at EC20 calcium; 0% EC20 calcium, 100% full calcium | activation, % at 7.2 µM | 0.24% of 340,000 active;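 active = activation above the mean over all tested compounds plus 3 SD, cut at about 30% in these data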;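 also: rise in fluorescence read as greater calcium sensitivity of cardiac thin filaments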
DDE Tn7 FP inh: inhibitors of Tn7 peptide binding to human fibrin DD(E); P02675; FP displacement of FITC-Tn7 peptide from fibrin DD(E); 0% = median of compound wells per plate; inhibition, % at 8.3 µM; 0.13% of 370,000 active; AID 720508;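 active = inhibition above the mean of compounds falling within the control limits plus 3 SD of them, cut at about 14% in these data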;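 also: 0% = plate median of compound wells and 100% = 10 µM Aha-Tn7 peptide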
Target sequence (P02675 whole entry, looked up): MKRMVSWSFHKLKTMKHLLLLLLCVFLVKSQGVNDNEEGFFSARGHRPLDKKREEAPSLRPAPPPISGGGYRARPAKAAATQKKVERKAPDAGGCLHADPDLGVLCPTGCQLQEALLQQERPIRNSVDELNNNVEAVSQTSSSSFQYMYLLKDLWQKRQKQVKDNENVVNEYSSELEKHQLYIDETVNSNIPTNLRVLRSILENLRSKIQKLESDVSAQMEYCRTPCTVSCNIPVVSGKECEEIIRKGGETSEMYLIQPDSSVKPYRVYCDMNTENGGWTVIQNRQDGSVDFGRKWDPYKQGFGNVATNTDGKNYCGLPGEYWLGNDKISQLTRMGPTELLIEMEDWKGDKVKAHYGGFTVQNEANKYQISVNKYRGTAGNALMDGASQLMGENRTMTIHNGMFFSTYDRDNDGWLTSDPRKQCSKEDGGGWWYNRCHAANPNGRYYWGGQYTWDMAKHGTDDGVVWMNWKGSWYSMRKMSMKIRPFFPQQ
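Also added: labelled Tn7 tracer, 0.1 µM; Assay system: human fibrin DD(E) protein; Amount: 2 µM fibrin DD(E); Schedule: 10 min compound pre-incubation, 3 h probe incubation at room temperature; Repeats: one replicate per compound; Read-out basis: percent inhibition; Measured by: fluorescence polarization of the labelled Tn7 tracer.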
DDE Tn6 FP inh: inhibitors of Tn6 peptide binding to human fibrin DD(E). 0.21% of 370,000 active. inhibition, % at 8.3 µM. Fibrin DD(E) TRITC-Tn6 fluorescence polarization displacement. P02675;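 active = inhibition above a per-campaign cutoff: mean of compounds within control limits plus 3 SD, cut at about 15% in these data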;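 also: 0% = median of all compound wells on the plate and 100% = blocking peptide control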
Keap1 Kelch bind: Keap1 (human) Kelch domain binding; Keap1 Kelch thermal shift, delta Tm; hits give high values; 8% of 400 active; AID 651823; max delta Tm, degrees C; shares compounds with Keap1-Nrf2 PPI; in the data active = max delta Tm above about 0.48 degrees C
Sypro dye melt: dye artifact in Keap1 thermal shift counter-screen | shares compounds with Keap1-Nrf2 PPI | Sypro Orange dye-only thermal melt, no protein, delta Tm; top dose 26 µM | delta Tm, degrees C (test concentration not listed) | 140 tested, under 10 active | AID 651858;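 active = at highest dose tested, delta Tm positive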
Starred values were filed as active, the others as inactive; u = inconclusive; x = not tested or not shown; + = active, no number; ! = a repeat was not active. Sampled rows, rich in hits. Any-hit rate of the full collection: about 0.73%.

SMILES	Cardiac RTF inh	LANA DNA inh	Keap1-Nrf2 PPI	RTF Ca sens act	DDE Tn7 FP inh	DDE Tn6 FP inh	Keap1 Kelch bind	others
COC(=O)c1cccc(NC(=O)NC(=O)c2ccc(Cl)cc2)c1	x	27.5	44.4*	x	2.7	10.2	-0.01
COc1ccc(CNC(=O)CCS(=O)(=O)c2ccc3nc(C)sc3c2)cc1	x	x	x	x	0.9	0.0	x
CN(C)CCNC(=O)c1c(NC(=O)c2ccccc2)sc2c1CCCC2	-3.7	x	16.8*	5.3	1.9	-5.2	-0.15
COC(=O)c1ccc(OC(=O)CN2C(=O)c3ccccc3C2=O)cc1	-6.1	24.6	57.0*	-1.9	5.3	-4.2	-0.1
CN1CCC2(CC1)C1CN(C)CC=C1C(C#N)=C(N)C2(C#N)C#N (centres undefined)	-44.1	40.4	13.5*!	36.5*	3.3	5.5	-0.14
CCOC(=O)[C@@]12CN(C(=O)OC(C)(C)C)CC=C1N(Cc1ccc(OC)cc1)C(=O)[C@H]2CC(=O)NCCc1ccccc1OC	x	x	x	x	4.4	-5.2	x
O=C(NNc1cc(Cl)ccc1Cl)c1cccs1	x	14.1	30.6*	x	1.6	-2.9	-0.11
CC(C)(C)S(=O)(=O)N1Cc2cc(CO)ccc2[C@@H]1CCO	x	x	x	x	3.8	-6.3	x
O=C(CSc1nnc(-c2ccc(Cl)cc2)n1C1CCCCC1)NN=Cc1c(O)ccc2ccccc12	x	x	x	x	-8.1	-1.0	x
O=c1[nH]c(/C=C/c2cccc3ccccc23)nc2ccccc12	-13.1	34.8	16.6*	-1.0	-6.5	5.0	-0.02	Sypro dye melt=-21.9
Cc1nc(Cl)c2c(n1)NC1=C(O2)C(=O)CCC1	-74.5	50.9	27.6*	47.1*	13.2	-4.7	-0.12	Sypro dye melt=-22.7
COC(=O)[C@H]1C[C@@]2(N3CCCCC3)c3ccccc3N(S(=O)(=O)c3ccccc3)[C@H]2N1	x	x	x	x	-4.0	1.4	x
CCN(CC)c1ccc2cc(S(=O)(=O)c3ccc(Cl)cc3)c(=O)oc2c1	-291.0	41.0	32.8*	253.4*	-8.1	10.9	0.91	Sypro dye melt=-22.5
COC[C@H]1CCCN1c1ccc2c(c1)O[C@@H]1CCN(C1)S2(=O)=O	x	x	x	x	-3.3	-8.5	x
Cc1nc(NC(=O)C2CC2)sc1C(=O)Nc1ccccc1	-7.3	0.4	-0.6	-5.8	-2.8	-2.2	x
N=c1c(C(=O)NC2CCCC2)cc2c(=O)n3ccccc3nc2n1Cc1ccccc1	-14.5	0.8	u	-2.4	-3.6	-2.7	0.03
O=C(Cc1ccccc1Cl)Nc1ccc(S(=O)(=O)Nc2nccs2)cc1	1.1	3.4	-2.8	0.1	-2.5	-3.6	x
Cc1ccc(S(=O)(=O)Nc2cccc(S(=O)(=O)Nc3ccccc3C(=O)O)c2)c(C)c1	0.2	0.0	15.6*	4.3	2.0	-6.9	1.13*
O=C(CCc1ccccc1-c1ccccc1CCNC(=O)c1ccccc1)NCc1ccccc1	x	x	x	x	0.6	0.8	x
CCC1(c2ccccc2)NC(=O)N(CC(=O)Nc2ccc3c(c2)CCC3)C1=O (centres undefined)	x	x	x	x	-1.3	-3.8	x
Cc1oc2c(cc(NS(=O)(=O)c3ccc4c5c(cccc35)C(=O)N4)c3ccccc32)c1C(=O)OC(C)C	-5.8	-0.2	0.4	9.0	3.5	-10.7	x
COc1ccc(C(=O)/C=C(\Nc2ccc(F)cc2)c2ccc(OC)cc2OC)c(OC)c1	x	x	x	x	8.5	-11.1	x
CCOC(=O)C1=C(CSc2nc3c(cc2C#N)CN(C)CC3)OC(N)=C(C#N)C1c1ccncc1 (centres undefined)	-37.6	35.4	16.8*	10.9	-3.5	3.1	0.08
COCc1cc(N2CCN(C(=O)OC(C)(C)C)C[C@H]2C)ccc1Br	x	x	x	x	-6.4	-12.2	x
C=CCN1C(=O)/C(=C2/Sc3ccccc3N2C)SC1=Nc1ccccc1C	4.0	-0.2	0.8	7.3	2.8	-5.4	x
SMILES	Cardiac RTF inh	LANA DNA inh	Keap1-Nrf2 PPI	RTF Ca sens act	DDE Tn7 FP inh	DDE Tn6 FP inh	Keap1 Kelch bind	others
CCCn1c(/C=C/c2cc[n+](C)cc2)nc2ccccc21	-13.6	6.8	4.5	1.7	12.1	3.7	x
O=S(=O)(Nc1ncccn1)c1ccc(NC(=S)NCc2cccnc2)cc1	10.0	1.3	16.8*	2.0	-4.0	-5.3	-0.18
COCCn1c(COc2cccc(OC)c2)nnc1SCC(=O)NC1CCCC1	-7.9	-0.4	-1.2	2.1	10.6	-7.9	x
COc1ccc(NC(=O)Cc2ccsc2)cc1S(=O)(=O)N1CCOCC1	-13.2	26.8	46.0*	8.6	-6.7	2.4	-0.13
COc1ccc(/C=c2\s/c(=C(/C#N)C(=O)NCc3ccco3)n(-c3ccccc3)c2=O)cc1	-10.7	13.1	13.1*	-1.4	-4.2	-4.9	-0.02
Cc1ccccc1-n1c(SCC(=O)N(C)C2CCS(=O)(=O)C2)nnc1-c1ccncc1 (centres undefined)	-2.4	0.3	-1.2	-1.3	0.2	8.7	x
O=C1NC(=O)/C(=C/c2ccccc2Cl)N1	-5.5	-1.4	112.0*	3.2	-1.9	-4.3	-0.15
Cc1cccn2c(=O)c3cc(S(=O)(=O)c4ccccc4)c(=N)n(Cc4cccnc4)c3nc12	-4.8	31.3	19.5*	-1.1	-2.4	4.4	-0.02
CC(OC(=O)c1ccc([N+](=O)[O-])o1)C(=O)NC1CCCCC1C (centres undefined)	2.2	10.4	20.8*	6.2	-7.4	5.8	-0.07
O=c1c(-c2cc3ccccc3o2)[n+]([O-])c2ccccc2n1OCc1ccccn1	-6.3	15.0	36.2*	2.0	-0.6	-9.5	-0.07	Sypro dye melt=-31.5
C=CCN1C(=O)/C(=C2/Sc3ccccc3N2CC)SC1=S	-9.3	2.8	-4.2	9.6	3.5	6.4	x
COc1ccc(C(C)=NNc2ccc([N+](=O)[O-])cc2S(=O)(=O)Nc2ccccc2C(=O)O)c(OC)c1	-2.9	13.7	32.1*	-1.1	6.7	8.1	3.27*	Sypro dye melt=-21
Oc1ccc2c(c1)OCC1(O)Cc3cc(O)c(O)cc3C21 (centres undefined)	-3.4	18.9	18.2*	13.4	28.3*	+	-0.11
O=C(CCNS(=O)(=O)c1ccc(Br)cc1)N1CCCCCCC1	0.3	0.7	-2.3	5.2	1.1	-4.7	x
c1ccc(Nc2nc3ccccc3n3nnnc23)cc1	-12.3	12.5	24.4*	2.9	-4.0	-5.2	-0.12	Sypro dye melt=-27.9
O=C1NC(c2cc(Cl)cc([N+](=O)[O-])c2O)Nc2ccccc21 (centres undefined)	-15.8	1.3	49.3*	1.0	4.3	5.7	0.25
Cc1[nH]nc2c1C(CC(C)C)C(C#N)=C(N)O2 (centres undefined)	x	28.4	46.2*	x	-1.2	-2.4	-0.17	Sypro dye melt=-32.9
